# High-throughput results: PubChem BioAssay, The Scripps Research Institute Molecular Screening Center
# TAAR1 ag: agonists of human TAAR1; Q96RJ0; CHO RD-HGA16 TAAR1, Fluo-8 calcium fluorescence; vehicle wells 0%, saturating PEA agonist 100%; AID 624467; activation, % at 3 µM; hit rate 0.99% among 360,000;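 active = activation above the mean activation of all test compounds in the run plus 3 SD, cut at about 38% in these data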
# Target sequence (Q96RJ0 whole entry, looked up): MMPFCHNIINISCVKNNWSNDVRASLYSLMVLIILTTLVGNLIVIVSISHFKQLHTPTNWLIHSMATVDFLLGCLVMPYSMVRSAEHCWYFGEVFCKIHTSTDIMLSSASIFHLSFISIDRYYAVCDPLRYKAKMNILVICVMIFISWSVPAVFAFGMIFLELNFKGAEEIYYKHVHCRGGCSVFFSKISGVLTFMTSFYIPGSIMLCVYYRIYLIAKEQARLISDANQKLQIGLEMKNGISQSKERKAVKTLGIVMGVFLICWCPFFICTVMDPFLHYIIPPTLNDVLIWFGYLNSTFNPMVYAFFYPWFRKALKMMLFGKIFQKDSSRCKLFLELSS
#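 Assay system: CHO-derived RD-HGA16 cells with stable Gα16 and human TAAR1; timing: 17-24 h seeding, 75 min 37 °C dye, 30 min RT; read-out: % activation from peak over basal fluorescence ratio, DMSO-to-PEA scaled; measured by: kinetic Fluo-8 calcium fluorescence; benchmarks: low control DMSO, high control PEA (EC100); doses: 3 µM single concentration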
# M1 PAM: positive allosteric modulators of human M1 muscarinic receptor; P11229; CHO-K1 hM1, Fluo-8 calcium fluorescence, ACh EC20; 0% = ACh EC20, 100% = maximal ACh; activation, % at 3 µM; hit rate 0.088% among 360,000; AID 588819; in the data active = activation above about 19%, passing the limit was not always enough
# m5-HT2A agonist: agonists of mouse serotonin 5-HT2A receptor (HTR2A); P35363; CHO-K1 mHTR2A beta-arrestin complementation, luminescence; percent of 30 µM serotonin response; activation, % at 7.6 µM; hit rate 0.66% among 360,000;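 active = activation above a run cutoff, the mean activation of all tested compounds plus 3 SD, cut at about 14% in these data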;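 note: 0% = plate median of compound wells and 100% = 30 µM serotonin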
# TAAR1 antagonist: antagonists of human TAAR1 | CHO RD-HGA16 TAAR1, Fluo-8 calcium fluorescence, antagonist | inhibition, % at 3 µM | hit rate 1.5% among 360,000 | AID 624466;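 active = inhibition above a per-plate cutoff, the mean inhibition of test compounds on that plate plus 3 SD, cut at about 49% in these data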;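 note: 0% = DMSO plus EC80 beta-PEA response and 100% = DMSO alone without agonist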
#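 Test system – hTAAR1-expressing CHO RD-HGA16 cells, Gα16-coupled · Reagent – β-PEA at EC80 concentration, post-compound challenge · Compound dosing – 3 µM, single point · Timing – 140 s kinetic read after compound, 140 s after agonist · Detection – Fluo-8 intracellular calcium dye fluorescence, real-time kinetic reads · Control set – DMSO and EC80 PEA controls · Repeats – n of 1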
# CHRM1 agonist: agonists of human M1 muscarinic receptor; P11229; CHO-K1 hM1, Fluo-8 calcium fluorescence, agonist mode; 0% DMSO, 100% acetylcholine EC100; activation, % at 3 µM; hit rate 0.33% among 360,000;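 active = activation above the run's mean compound activation plus 3 SD, cut at about 16% in these data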;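 note: peak over basal fluorescence ratio within a 140 s kinetic read after compound addition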
# M1 antag: human CHRM1 antagonism. CHO-K1 hM1, Fluo-8 calcium fluorescence, ACh EC80 antagonist. inhibition, % at 3 µM. hit rate 1.3% among 360,000. AID 588852;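 active = percent inhibition above its own plate's cutoff, namely the mean of that plate's compound wells plus 3 SD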;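 note: peak over basal fluorescence ratio during 140 s after agonist addition; 0% = ACh EC80 plus DMSO and 100% = DMSO alone without agonist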
# MOR ag counter: activates human mu opioid receptor in HTR2A counterscreen | shares compounds with m5-HT2A agonist | U2OS OPRM1 beta-arrestin PathHunter, luminescence; DMSO 0%, DAMGO 9.3 µM 100% | activation, % at 9.3 µM | hit rate 5.3% among 2,300 | AID 624380;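 active = mean activation above the mean of DMSO-only wells plus 3 SD, cut at about 0.5% in these data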
# Target sequence (P35372 whole entry, looked up): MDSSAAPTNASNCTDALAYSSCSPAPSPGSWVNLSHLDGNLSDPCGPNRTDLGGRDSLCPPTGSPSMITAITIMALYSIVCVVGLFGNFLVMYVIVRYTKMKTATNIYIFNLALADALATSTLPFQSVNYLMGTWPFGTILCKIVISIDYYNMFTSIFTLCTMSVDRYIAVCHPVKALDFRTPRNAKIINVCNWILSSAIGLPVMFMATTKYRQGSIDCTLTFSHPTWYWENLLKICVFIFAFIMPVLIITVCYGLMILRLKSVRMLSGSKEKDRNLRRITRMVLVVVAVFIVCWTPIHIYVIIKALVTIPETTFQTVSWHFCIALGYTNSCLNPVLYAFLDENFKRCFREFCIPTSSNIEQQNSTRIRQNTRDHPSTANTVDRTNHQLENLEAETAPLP
# HTR2A ag conf: confirmation of mouse HTR2A serotonin receptor agonists | shares compounds with m5-HT2A agonist | CHO-K1 PathHunter beta-arrestin recruitment, luminescence; DMSO 0%, 30 µM serotonin 100% | activation, % at 7.6 µM | hit rate 19% among 2,300 | AID 624381;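 active = mean activation across triplicates above the hit threshold derived in the original primary screen, cut at about 15% in these data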
# Numbers without * were called inactive; / = not tested or not shown. Sampled rows, rich in hits. Any-hit rate of the full collection: about 3.9%.
SMILES,TAAR1 ag,M1 PAM,m5-HT2A agonist,TAAR1 antagonist,CHRM1 agonist,M1 antag,MOR ag counter,HTR2A ag conf
COc1ccc(S(=O)(=O)N2CCCCC2)cc1NC(=O)c1ccc(OC)c(OC)c1,-0.3,4.3,15.3*,-12.8,-4.8,-8.9,-0.7,-4.0
c1ccc(N2CCN(Cc3ccc4c(c3)OCO4)CC2)nc1,3.2,-0.5,31.7*,-25.8,-7.2,0.7,-0.6,113.2*
O=C(CCN1C(=O)/C(=C/c2ccccc2Cl)SC1=S)NCCc1ccc(O)cc1,5.1,2.6,1.9,38.4,1.1,-7.5,/,/
COC(=O)[C@]12C[C@H](CC(=O)NCCCCc3ccccc3)C(=O)N(CCC3=CCCCC3)C1=C[C@H](C(C)(C)C)O[C@@H]2C,0.7,/,/,-21.2,/,/,/,/
O=C(OCc1c(-c2ccccc2)ncc2ccccc12)c1ccccc1C(F)(F)F,28.3,7.8,6.6,15.1,-9.4,-3.6,/,/
CC(=O)NS(=O)(=O)c1ccc(NC(=O)[C@@H]2CCCN2S(=O)(=O)c2ccc(Cl)cc2)cc1,2.9,9.9,10.2,-3.4,-2.2,-10.6,/,/
O=C(NC1CCCC1)C(c1ccncc1)N(Cc1ccccc1)C(=O)Cc1cccs1 (stereo unspecified),10.2,9.0,2.8,-10.7,-1.1,-15.6,/,/
CCCC(=O)Nc1c(-c2ccccc2)c(=O)c(C)nn1-c1ccc(Cl)cc1,13.2,10.8,15.3*,-8.6,-4.9,-3.5,-0.7,-3.2
O=C(O)C1CCCCC1C(=O)NCc1ccccc1 (stereo unspecified),4.3,-3.6,-3.0,-11.0,-1.1,15.4,/,/
CC1CCC2(CC1)NC(=O)N(CC(=O)Nc1cccc(S(=O)(=O)N3CCCC3)c1)C2=O (stereo unspecified),0.8,1.7,-2.7,-22.3,-5.1,-8.7,/,/
Fc1ccc(NCc2nnc3n2CCCCC3)cc1,3.0,2.9,19.5*,-30.9,-3.1,1.0,0.0,3.1
CCc1cc(=O)oc2c(C)c(O)c(CN3CCCCC3)cc12,3.8,9.4,22.2*,-4.8,-5.4,-14.8,-0.5,-2.3
COc1ccc(-n2ncc3c(=O)n(CC(=O)N(C(C)C)C(C)C)cnc32)cc1,3.0,-1.0,36.8*,-12.7,-3.6,10.2,-0.8,-3.7
CC(C)c1ccc(NC(=O)c2snc3ccc(Cl)cc23)cc1,7.2,-0.5,-4.2,35.5,-9.6,3.8,/,/
O=C(O)CSc1c(-c2cccs2)[nH]c2ccccc12,-0.3,9.3,16.4*,-0.5,-5.3,-2.6,0.1,7.6
Cn1nc(SCc2ccccc2)c(=O)[nH]c1=O,5.3,-3.7,4.6,-25.6,4.3,0.7,/,/
COC(=O)/C(=C/N(C)C)C(=O)N1CCN(c2ccc(Cl)c(Cl)c2)CC1,9.7,3.4,17.6*,-7.0,-2.8,0.1,-0.5,0.0
CCCN[C@H]1CCc2nc(N)sc2C1,0.3,8.9,59.9*,-16.7,-3.2,-23.4,-0.2,142.1*
O=C(CS(=O)(=O)c1ccccc1)N1CCCCCC1,7.2,6.6,21.2*,3.8,-4.9,-21.8,-0.3,-1.4
Clc1ccc(CN2CCN(c3ncccn3)CC2)cc1,0.8,2.8,28.8*,-14.7,-5.5,-5.9,0.1,116.6*
COC(=O)C1CC(C(=O)OC)C2C(C(=O)OC)CC(C(=O)OC)C12 (stereo unspecified),0.7,8.5,2.1,-1.0,-0.9,-11.7,/,/
Cc1ccc(S(=O)(=O)N2CCOCC2)cc1C(=O)OC(C)C(=O)c1ccccc1 (stereo unspecified),1.9,-6.3,0.6,-2.1,-1.1,-0.1,/,/
CC1CCCN(CCOc2ccc(Br)cc2)C1 (stereo unspecified),13.9,-8.8,-4.5,-14.6,-8.7,5.6,/,/
CC12CC3CC(C)(C1)CC(C(O)CN1CCOCC1)(C3)C2 (stereo unspecified),4.3,-2.4,16.0*,-18.8,-9.0,2.5,-0.6,3.4
Cc1ccc(S(=O)(=O)NCCN(CCNS(=O)(=O)c2ccc(C)cc2)S(C)(=O)=O)cc1,10.7,10.3,24.2*,-6.2,-4.8,-5.8,-0.6,-3.8
SMILES,TAAR1 ag,M1 PAM,m5-HT2A agonist,TAAR1 antagonist,CHRM1 agonist,M1 antag,MOR ag counter,HTR2A ag conf
COc1cc(OC)cc(C(=O)Oc2ccc(/C=N/Nc3nc4ccccc4s3)cc2OC)c1,0.4,-1.7,22.5*,-12.0,-2.1,4.4,0.1,-1.5
Fc1cccc(F)c1/C=C/c1ccc2ccccc2n1,2.3,9.4,0.7,-10.0,-3.8,-8.7,/,/
CCCCN(C(=O)c1ccccc1OCc1ccc(F)cc1)c1c(N)n(CC(C)C)c(=O)[nH]c1=O,0.9,6.6,8.6,-21.4,-4.1,-6.6,/,/
CCC(C)Oc1nc2c(c(=O)n(C)c(=O)n2C)n1C (stereo unspecified),-0.4,8.4,17.1*,-10.7,-0.5,-0.1,-0.6,-2.4
CN1CCN(c2nc3c(c(=O)[nH]c(=O)n3C)n2Cc2ccccc2)CC1,5.4,6.9,-4.0,-32.3,-8.5,-18.7,/,/
CCN(CC)S(=O)(=O)c1ccc(/C=C/C(=O)O)cc1,-1.0,3.8,1.6,14.0,-5.8,-5.9,/,/
CCn1c(=O)ccc2cc([N+](=O)[O-])ccc21,14.1,2.9,14.4*,1.2,-3.5,5.0,-0.6,1.7
O=C(c1cccc(S(=O)(=O)NCc2ccccc2)c1)N1CCCCC1,1.8,3.6,18.7*,-9.8,-1.1,-2.4,-0.2,2.7
CC(C)[C@H](NC(=O)[C@H](C)NC(=O)OC(C)(C)C)C(=O)N1CCC2CCN(Cc3ccccc3)CC21 (stereo partly specified),0.0,/,/,-18.1,/,/,/,/
S=c1[nH]nc(-c2cccnc2)n1/N=C/C=C/c1ccccc1,-0.9,2.1,16.0*,-3.2,-7.0,-9.4,-0.8,-0.5
CCC(COC)NC(=O)c1ccc(OC)c(OC2CCN(C(C)=O)CC2)c1 (stereo unspecified),1.1,0.4,-8.4,-16.3,-0.3,-3.3,/,/
O=c1[nH]c(-c2ccccc2)cn1C1CCN(Cc2ccc(-c3nc4ccc(Br)cc4nc3-c3ccccc3)cc2)CC1,8.3,/,/,46.8,/,/,/,/
CC(C)Cc1nnc(NC(=O)c2cc(-c3ccncc3)nc3ccccc23)s1,6.1,8.3,14.9*,-42.2,2.8,-31.5,-0.5,4.6
CCC(OC(=O)c1nsc(Cl)c1Cl)C(=O)NCc1cccs1 (stereo unspecified),6.2,6.2,26.9*,7.4,-3.7,-9.2,-0.6,-2.6
